Source: PubChem BioAssay (several laboratories)
NF-kB neuron act: raises NF-kB expression in human neuronal cells; NF-kB reporter expression; hits give high values; fold change at 12.5 µM; 190,000 tested, 1.6% active; AID 1239; in the data active = fold change above about 3.3
STAT1 act: STAT1 signaling activation; NIH 3T3 STAT1-luciferase reporter, IFN-gamma, luminescence; 100% = IFN-gamma alone, no compound; activation (% of control), % at 5.5 µM; 200,000 tested, 2.6% active;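 active = activation above the screen-wide mean activation plus 3 SD, cut at about 130% in these data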;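 also: raw ratio to IFN-gamma control signal so 100% means no change and 0% no light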
Pf gametocyte: kills late stage P. falciparum gametocytes | P. falciparum stage V gametocytes, ATP luminescence, 24 h | inhibition, % at 10.9 µM | 150,000 tested, 0.065% active | AID 743093;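 active = inhibition above the mean plus 3 SD of compounds within the control limits, set per campaign, cut at about 38% in these data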;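 also: 0% = DMSO wells and 100% = medium only without gametocytes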
STAT1 blocker: reduces IFN-gamma driven STAT1 reporter signal; NIH 3T3 STAT1-luciferase reporter, luminescence; inhibition, % at 5.5 µM; 200,000 tested, 0.35% active; AID 920;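 active = inhibition above a set limit, the mean inhibition across all tested compounds plus 3 SD, cut at about 34% in these data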;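 also: 0% = IFN-gamma with DMSO and 100% = IFN-gamma with 300 µM nifuroxazide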
STAT3 act: STAT3 signaling activation; U3A cells, IL-6 STAT3-luciferase reporter, luminescence; 100% = signal with IL-6 EC80 alone; activation (% of control), % at 5.6 µM; 190,000 tested, 0.91% active; AID 871;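 active = activation above the screen-wide mean of compound activation plus 3 SD, cut at about 130% in these data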;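 also: 0% = background luminescence of wells with medium and substrate only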
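Test system: STAT3-luciferase reporter U3A cells; Detection: reporter luminescence signal; Times: 1 h compound pre-exposure, 6 h IL-6 stimulation, 37 °C; Benchmarks: IL-6-only high control; Also added: IL-6 stimulus at 33 ng/mL final.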
APP 5'UTR act: APP 5'UTR luciferase reporter activation; SH-SY5Y APP 5'UTR luciferase reporter, luminescence; zero percent = DMSO vehicle wells; activation, % at 2 µM; 190,000 tested, 1% active; AID 1276;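 active = activation above a set limit, based on mean plus 3 SD of controls, cut at about 140% in these data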
Active calls of the source: *; . = no result given; ! = a repeat was not active. Only some compounds are listed: those with a hit (about 3.9% of all), similar ones and a draw of the others.

SMILES	NF-kB neuron act	STAT1 act	Pf gametocyte	STAT1 blocker	STAT3 act	APP 5'UTR act
O=C1C(Nc2ccccc2)=C/C(=N/S(=O)(=O)c2cccs2)c2ccccc21	0.83	102.7	.	-3.5	135.7*	19.6
C/C(=N\Nc1cccc2cccnc12)c1ccc(N)cc1	2.27	111.4	1.9	-14.4	101.2	197.7*
CC1(C)CC(=O)c2sc(NC(=O)c3ccccc3)nc2C1	3.55*	128.0	.	-30.1	91.7	170.5*
CN1CC(c2ccccc2)Oc2ccccc2C1=S (stereo not given)	.	.	11.8	.	.	.
Cc1ccc(-c2nc(-c3ccccn3)no2)cc1Cl	0.59	28.1	.	78.6*	15.4	158.7*
CC(=O)Nc1ccc(N/C=C/C(=O)c2ccc(Cl)cc2)cc1	.	.	16.2	.	.	.
NC(=S)N=Nc1c(O)[nH]c2c(Br)cc(Br)cc12	0.94	106.5	-23.9	-6.8	93.5	17.0
CSc1cccc(NC(=S)NC(=O)c2cccnc2)c1	.	.	-3.8	.	.	.
CC(=O)NC(c1ccc(Cl)cc1)c1c(O)ccc2ccc(O)cc12 (stereo not given)	0.67	130.5*	6.4	-32.9	110.3	-18.5
CN1C(=O)/C(=C/C=C2\SCCN2C)N(C)C1=S	5.26*	132.1*	.	-33.5	104.8	74.8
Cc1ccc(/C(C#N)=C\c2ccc(N3CCOCC3)o2)cc1	1.91	119.5	-3.2	-21.7	123.9	-7.8
CNC(=O)Nc1cccc2cccnc12	.	.	5.8	.	.	.
Clc1ccc(-c2nnc(-c3ccc(Br)o3)o2)c(Cl)c1	3.15	138.9*	-2.6	-42.5	85.8	43.0
O=C(O)Cn1cc(/C=c2/sc3nc4ccccc4n3c2=O)c2ccccc21	1.76	131.0*	-1.6	-35.4	110.2	64.8
CC1=C(C(=O)N2CCOCC2)C(c2ccc(OC(F)F)cc2)NC(=S)N1c1ccccc1 (stereo not given)	1.28	98.8	.	1.6	102.7	-12.5
Fc1cc(F)c2nc(Nc3nc4cc5c(cc4s3)OCO5)sc2c1	2.17	112.9	9.5	-14.4	108.2	16.4
O=[N+]([O-])c1cccc(-c2cn(-c3ccccc3)c(=S)[nH]2)c1	1.16	105.2	.	-5.3	98.3	9.9
CCOC(=O)c1cc(-c2ccccc2C)nn1CC1CC(c2cccnc2)=NO1 (stereo not given)	.	.	11.6	.	.	.
O=C(COc1ccccc1)n1nc(-c2ccc(Cl)cc2)nc1NCc1ccco1	1.78	143.4*	30.4	-47.0	111.1	54.4
O=C(/C=C/c1ccco1)Nc1cccc(NC(=O)/C=C/c2ccco2)n1	0.65	127.6	13.9	-30.9	122.8	60.0
O=C(c1ccc(Br)o1)N1CCc2ccccc21	4.32*	147.5*	.	-53.4	97.1	119.4
O=[N+]([O-])c1cccc(-c2nnc(-c3ccc4c(c3)OCO4)o2)c1	2.29	141.0*	-11.6	-46.0	89.6	87.4
Nc1[nH]n(-c2ccccc2)c(=O)c1N=Nc1ccccc1[N+](=O)[O-]	1.55	139.1*	.	-42.7	92.8	90.5
O=C(O)C(=O)/C(=C\c1cccc(Cl)c1)c1ccc2ccccc2n1	1.3	137.3*	-4.9	-39.0	129.4	45.6
COc1ccc(-c2nc(C(F)(F)F)c(OC)o2)cc1OC	1.12	98.7	.	1.4	92.5	-18.2
SMILES	NF-kB neuron act	STAT1 act	Pf gametocyte	STAT1 blocker	STAT3 act	APP 5'UTR act
c1ccc(-c2nnc3sc(-c4ccncc4)nn23)cc1	0.96	104.3	52.0*	-7.7	93.6	.
O=C(/C=C/c1ccco1)NC1=NCCS1	2.01	144.9*	.	-51.1	108.6	96.4
CC(C)CCn1cnc2c(oc3nc4c(cc32)CCCC4)c1=O	.	.	18.9	.	.	.
O=C(Cn1cnc2ccccc2c1=O)Nc1nnc(SCc2ccc(Cl)cc2)s1	.	.	3.6	.	.	.
C=CCn1c(=O)c(C(=O)Nc2ccccc2C(=O)OCC)c(O)c2ccccc21	1.71	105.1	-9.6	-5.5	110.2	-0.6
Cc1cc(C)nc(NC2=NCCN2C(=S)Nc2c(C)cccc2C)n1	0.91	91.0	8.9	9.0	102.7	14.6
COc1ccccc1OCCN1CSC(=S)N(C)C1	6.58*	106.8	.	-7.5	100.5	-4.9
Cc1ccc(-c2nc3cccnc3s2)cc1NS(C)(=O)=O	1.11	139.4*	.	-45.0	.	60.7
COc1cccc2sc(Nc3nnc(-c4cccs4)o3)nc12	1.18	139.1*	28.6	-42.8	172.1*	71.0
COc1ccc(-c2nnc(SCC(=O)c3cccs3)o2)cc1	3.69*	134.2*	-24.1	-34.8	117.7	72.4
O=C1c2ccccc2NC(c2ccc(O)cc2)N1/N=C/c1ccc(O)cc1 (stereo not given)	1.63	121.9	-10.6	-24.7	112.5	12.2
COc1ccc(-c2nsc3c(N4CCCC4)ncnc23)cc1	0.95	124.1	3.2	-26.4	60.4	156.4*
C=C(C)c1sc(-c2ccccc2)nc1C	.	.	19.1	.	.	.
O=C(NC(=S)N1CCCc2ccccc21)c1ccco1	0.69	114.9	-10.6	-15.8	135.3*	28.9
Cn1c(C=O)c(C#Cc2ccccc2)c2ccccc21	.	.	7.0	.	.	.
c1cncc(Nc2nc(-c3cccs3)cs2)c1	2.4	131.5*	.	-44.1	141.4*	7.1
Cc1ccc(-c2cc(C(=O)N3CCCC3)no2)cc1	3.79*	73.0	.	29.1	39.0	208.1*
Brc1ccc(-c2csc(/N=C/N3CCOCC3)n2)cc1	1.98	136.0*	.	-39.1	82.3	53.3
COc1ccc(-c2cc(C(=O)N3CCCCC3)no2)cc1OC	1.87	131.9*	.	-34.8	111.9	46.5
COc1ccc(/C=C/C(=O)c2ccc[nH]2)c(OC)c1OC	1.84	114.5	-3.1	-15.8	100.0	36.2
C=CCOc1c(CNc2cccc(C(=O)O)c2)cccc1OCC	1.64	111.6	.	-12.9	101.1	11.2
CSc1nnc(-c2ccc(F)cc2)o1	0.87	107.5	.	-8.2	92.4	3.0
O=C(Nc1cnc2ccccn2c1=O)c1ccc(Cl)cc1Cl	1.73	62.7	.	40.8*	42.8	152.8*
Cc1ccc(/C=C2/SC(=O)NC2=S)o1	0.97	112.0	.	-14.1	105.8	28.1
O=Cc1s/c(=N\S(=O)(=O)c2ccccc2)n(CCCCl)c1Cl	0.12	136.3*	.	-37.9	101.4	-94.7
SMILES	NF-kB neuron act	STAT1 act	Pf gametocyte	STAT1 blocker	STAT3 act	APP 5'UTR act
Cc1cc(C(=O)CSc2nc3ccccc3[nH]2)c(C)n1C	4*	141.8*	-18.0	-45.3	83.1	148.9*
CC(C)(C)C(=O)Nc1ccc(N=Nc2ccccc2)cc1	1.14	37.0	.	67.0*	28.4	114.4
Cc1ccc(N/C(N)=N/c2nc(C)cc(N3CCCCC3)n2)c(C)c1	1	64.9	0.9	35.9*	69.6	-12.1
NC(N)=N/N=C/c1ccccc1OC(F)F	1.07	92.1	9.8	7.2	107.3	14.3
Cc1ccc(CN2CN(S(=O)(=O)c3cccs3)c3nc4ccccc4nc32)cc1	6.43*	141.5*	.	-53.4	97.5	5.6
Cc1ccc(-c2csc(NC(=O)/C=C/c3ccco3)c2C(=O)O)cc1	1.67	137.7*	-0.6	-40.6	98.3	63.2
COc1cc(NC(=O)C/C(C)=N/NC(=O)C(OC)c2ccccc2)c(OC)cc1Cl (stereo not given)	0.93	108.2	-20.2	-9.3	103.6	-6.2
